Holding throughout (format): cell-based
The subject of test [1] is Bacillus subtilis (ATCC 6633). The experiment in a line: Paper disk diffusion MIC. The note with it: ATCC6633, 24 h, read-out: Minimal Inhibitory Concentration (MIC). The procedure, abridged:
(§1)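 Paper disk diffusion MIC. Paper disks (12.7 mm) were loaded with test compound at different concentrations, dried and placed on nutrient agar inoculated with the test organism. Growth inhibition was examined after 24 hrs at 37°C. Each test was done three times, and values are the mean ± standard error.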
On the technique in general: A growth-free zone around the sample is the usual read-out of agar diffusion tests.

The subject of test [2] is Pseudomonas aeruginosa (ATCC 27853). The experiment in a line: Paper disk diffusion MIC. Particulars: ATCC27853, 24 h, read-out: Minimal Inhibitory Concentration (MIC). The procedure, abridged:
as §1

The subject of test [3] is Staphylococcus aureus (ATCC 29213). Description: Paper disk diffusion MIC. The note with it: ATCC29213, 24 h, read-out: Minimal Inhibitory Concentration (MIC). A digest of the protocol: as §1
Test [4] has as its system Escherichia coli (ATCC 25922). Description: Paper disk diffusion MIC. Particulars: ATCC25922, 24 h, read-out: Minimal Inhibitory Concentration (MIC). The procedure, abridged: as §1
In test [5] the test system is Escherichia coli (ATCC 25922). The experiment in a line: Agar plate diffusion, inhibition zone. Particulars: ATCC25922, 24 h, read-out: Mean Diameter of Inhibition Zone (IZ).
For test [6], the system named is Bacillus subtilis (ATCC 6633). The experiment in a line: Agar plate diffusion, inhibition zone. Particulars: ATCC6633, 24 h, read-out: Mean Diameter of Inhibition Zone (IZ).
Test [7] has as its system Staphylococcus aureus (ATCC 29213). The experiment in a line: Agar plate diffusion, inhibition zone. Particulars: ATCC29213, 24 h, read-out: Mean Diameter of Inhibition Zone (IZ).
Test [8] has as its system Pseudomonas aeruginosa (ATCC 27853). The experiment in a line: Agar plate diffusion, inhibition zone. Particulars: ATCC27853, 24 h, read-out: Mean Diameter of Inhibition Zone (IZ).
The subject of test [9] is MRSA. The experiment in a line: Paper disk diffusion MIC. Particulars: Staphylococcus aureus, 24 h, read-out: Minimal Inhibitory Concentration (MIC). A digest of the protocol:
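Bacteria were grown on nutrient agar. Dried 12.7 mm paper disks loaded with a range of test compound concentrations were placed on inoculated agar plates. Growth inhibition was scored after 24 h at 37°C, and each test was replicated three times.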

Test [10] concerns MRSA. Description: Agar plate diffusion, inhibition zone. Particulars: Staphylococcus aureus, 24 h, read-out: Mean Diameter of Inhibition Zone (IZ).

SMILES strings stand for the structures. In brackets after ≈: the same amount, converted by molar mass.

This is an account of results in paper PMC7211327 (International Journal of Nanomedicine, 2020).

The zone of inhibition is the size of the clear area around the sample on an inoculated plate. In the case of `Cc1ccccc1NC(=O)CSc1nc2ccccc2c(=O)n1-c1ccc(S(N)(=O)=O)cc1` [Compound 6, 2-((4-Oxo-3-(4-sulfamoylphenyl)-3,4-dihydroquinazolin-2-yl)thio)-N-2-tolylacetamide], the MIC in [1] is 15.6 mg/L (≈ 32.5 µM); in test [2] it was 7.5 mg/L (≈ 15.6 µM); in test [3] it was 31.2 mg/L (≈ 65 µM); in [4] it was 5 mg/L (≈ 10.4 µM). The zone of inhibition at 500 µg/mL in [5] came to 15 ± 0.31 mm; in test [6] it was 16 ± 0.1 mm; in [7], 14 ± 0.03 mm; in test [8], 17 ± 0.13 mm.
`NS(=O)(=O)c1ccc(-n2c(SCC(=O)Nc3ccccc3)nc3ccccc3c2=O)cc1` [Compound 5, 2-((4-Oxo-3-(4-sulfamoylphenyl)-3,4-dihydroquinazolin-2-yl)thio)-N-phenylacetamide]: the MIC in [1] stood at 2.5 mg/L (≈ 5.36 µM); in [9], 10 mg/L (≈ 21.4 µM); in test [2], 20 mg/L (≈ 42.9 µM); in test [3] it was 1.56 mg/L (≈ 3.34 µM); in test [4], 10 mg/L (≈ 21.4 µM). The zone of inhibition at 500 µg/mL in test [10] stood at 20 ± 0.18 mm; in test [5] it was 14 ± 0.23 mm; in test [6], 25 ± 0.07 mm; in test [7] it was 22 ± 0.31 mm; in [8], 15 ± 0.21 mm.
Regarding `O=C(O)c1cn(C2CC2)c2cc(N3CCNCC3)c(F)cc2c1=O` [Ciprofloxacin, reference compound], the MIC was determined as 0.8 mg/L (≈ 2.41 µM) in test [1]; 1.25 mg/L (≈ 3.77 µM) in test [9]; 3.13 mg/L (≈ 9.45 µM) in test [2]; 0.78 mg/L (≈ 2.35 µM) in [3]; 1.57 mg/L (≈ 4.74 µM) in test [4]. Further, the zone of inhibition at 500 µg/mL is 22 ± 0.5 mm in test [10]; 27 ± 0.98 mm in test [5]; 29 ± 0.15 mm in test [6]; 27 ± 0.23 mm in test [7]; 24 ± 0.47 mm in [8].
For the compound `CN(C)[C@@H]1C(O)=C(C(N)=O)C(=O)[C@@]2(O)C(O)=C3C(=O)c4c(O)cccc4[C@@](C)(O)[C@H]3C[C@@H]12` [Tetracycline, reference compound], the MIC in [1] amounted to 31.2 mg/L (≈ 70.3 µM); in test [2], 62.5 mg/L (≈ 141 µM); in [3], 62.5 mg/L (≈ 141 µM); in [4], 15.6 mg/L (≈ 35.2 µM). Also, the zone of inhibition at 500 µg/mL is 23 ± 0.31 mm in [5], 25 ± 0.01 mm in test [6], 25 ± 0.04 mm in test [7] and 20 ± 0.1 mm in test [8].
Regarding `CN[C@H](CC(C)C)C(=O)N[C@H]1C(=O)N[C@@H](CC(N)=O)C(=O)N[C@H]2C(=O)N[C@H]3C(=O)N[C@H](C(=O)N[C@H](C(=O)O)c4cc(O)cc(O)c4-c4cc3ccc4O)[C@H](O)c3ccc(c(Cl)c3)Oc3cc2cc(c3O[C@@H]2O[C@H](CO)[C@@H](O)[C@H](O)[C@H]2O[C@H]2C[C@](C)(N)[C@H](O)[C@H](C)O2)Oc2ccc(cc2Cl)[C@H]1O` [Vancomycin, reference compound], the MIC in test [1] is 1.95 mg/L (≈ 1.35 µM); in [9], 3.9 mg/L (≈ 2.69 µM); in test [2], 2.5 mg/L (≈ 1.73 µM); in test [3] it was 1.57 mg/L (≈ 1.08 µM); in test [4], 1.38 mg/L (≈ 0.952 µM). The zone of inhibition at 500 µg/mL was found to be 14 ± 0.65 mm in test [10]; 24 ± 0.2 mm in test [5]; 21 ± 0.4 mm in [6]; 17 ± 0.11 mm in test [7]; 22 ± 0.85 mm in [8].
For the compound `Cc1cccc(NC(=O)CSc2nc3ccccc3c(=O)n2-c2ccc(S(N)(=O)=O)cc2)c1` [Compound 7, 2-((4-Oxo-3-(4-sulfamoylphenyl)-3,4-dihydroquinazolin-2-yl)thio)-N-3-tolylacetamide], the MIC in test [1] stood at 1.25 mg/L (≈ 2.6 µM); in test [9], 7.81 mg/L (≈ 16.3 µM); in test [2], 15.6 mg/L (≈ 32.5 µM); in test [3], 2.5 mg/L (≈ 5.2 µM); in [4] it was 20 mg/L (≈ 41.6 µM). The zone of inhibition at 500 µg/mL in [10] is 10 ± 0.02 mm; in [5] it was 12 ± 0.15 mm; in [6], 20 ± 0.21 mm; in test [7] it was 15 ± 0.07 mm; in [8], 14 ± 0.03 mm.
Turning to `Cc1ccc(NC(=O)CSc2nc3ccccc3c(=O)n2-c2ccc(S(N)(=O)=O)cc2)cc1` [Compound 8, 2-((4-Oxo-3-(4-sulfamoylphenyl)-3,4-dihydroquinazolin-2-yl)thio)-N-4-tolylacetamide], the MIC in [1] is 6.31 mg/L (≈ 13.1 µM); in [9], 20 mg/L (≈ 41.6 µM); in test [3] it was 12.5 mg/L (≈ 26 µM). In addition, the zone of inhibition at 500 µg/mL amounted to 19 ± 0.01 mm in [10], 26 ± 0.16 mm in test [6] and 23 ± 0.09 mm in [7].
